Data published in paper PMC3715850 (Nature Communications, 2013).
Like-named read-outs stand apart in the source and are kept apart here.

Assays:
Assay type in all cases: binding
Y766A = Y766A (Escherichia coli, UniProt P00582, C907S/D424A/K550C/L744C/Y766A); details: template G (DNA2); listed as G-dCTP
Procedure, shortened: (§1)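 Doubly labelled Klenow fragment (<100 pM) with DNA, titrated with nucleotide in 40 mM HEPES-NaOH pH 7.3, 10 mM MgCl2, 1 mM DTT, 100 μg ml−1 BSA, 5% glycerol, 1 mM mercaptoethylamine. Read by confocal alternating-laser excitation (532/638 nm) at ~22 °C. Stoichiometry-filtered E* histograms fitted as double Gaussians (σ≤0.07). Low-FRET peak shift and high-FRET fraction globally fitted for K0, K1, K2; Kd1=1/K1, Kd2=1/(K1K2).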

E710A = E710A (Escherichia coli, UniProt P00582, C907S/D424A/E710A/K550C/L744C); details: for occupancy of the closed conformation: 1 mM dNTP
Procedure, shortened: as §1

wt KF [1] = biological target: T1, wt KF (Escherichia coli, UniProt P00582, C907S/D424A/K550C/L744C); details: for free energy of closed complex relative to partially closed state, ΔrG(IN/CN) / free energy of partially closed state relative to open binary complex, ΔrG(O/IN): template A; for free energy of partially closed state relative to open binary complex, ΔrG(O/IN): nucleotide concentrations in E. coli (dTTP 120 μM, dGTP 60 μM)
Procedure, shortened: as §1

wt KF [2] = biological target: T1, wt KF; assay: Interconversion rates of ternary complexes by PDA and FRET-width analysis; details: template A, listed as A-dGTP
wt KF [3] = biological target: T1, wt KF; assay: Single-molecule FRET nucleotide titration in the absence of DNA; details: no DNA
Procedure, shortened: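 Polymerase without DNA: doubly labelled protein (<100 pM) titrated with nucleotide in HEPES-NaOH pH 7.3 buffer with 10 mM MgCl2, at ~22 °C by confocal alternating-laser excitation smFRET. O and C denote unliganded-protein states. Double-Gaussian fits of stoichiometry-filtered E* histograms; low-FRET peak shift and high-FRET fraction fitted globally for K0, K1, K2, with Kd1=1/K1.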

Y766F = Y766F (Escherichia coli, UniProt P00582, C907S/D424A/K550C/L744C/Y766F); details: template A (DNA1); listed as A-dTTP
Procedure, shortened: as §1

[4] = ternary complex, saturating nucleotide, PDA

Nc1ccn([C@H]2C[C@H](O)[C@@H](COP(=O)(O)OP(=O)(O)OP(=O)(O)O)O2)c(=O)n1 [dCTP]
K2 (equilibrium IN to closed CN) (Y766A): 8.9
occupancy of the closed conformation (E710A; template G (DNA2)): 61%
K2 (equilibrium IN to closed CN) (E710A; template G (DNA2), listed as G-dCTP): ~ 2

Nc1nc2c(ncn2[C@@H]2O[C@H](COP(=O)(O)OP(=O)(O)OP(=O)(O)O)[C@@H](O)[C@H]2O)c(=O)[nH]1 [rGTP]
K2 (equilibrium IN to closed CN) (wt KF [1]; template A (DNA1), listed as A-rGTP): < 0.2

Nc1nc2c(ncn2[C@H]2C[C@H](O)[C@@H](COP(=O)(O)OP(=O)(O)OP(=O)(O)O)O2)c(=O)[nH]1 [dGTP]
free energy of closed complex relative to partially closed state, ΔrG(IN/CN) (wt KF [1]): +6 kJ mol^−1
free energy of partially closed state relative to open binary complex, ΔrG(O/IN) (wt KF [1]): -0.17 kcal/mol
rate of the O-to-IN transition (wt KF [2]; at 60 μM dGTP (E. coli concentration), K1·kIN→O·[N]): 390 s⁻¹
kCN→IN (closed to partially closed) (wt KF [2]; [4]): 45 s⁻¹
kIN→CN (partially closed to closed) (wt KF [2]; [4]): 3 s⁻¹
K2 (equilibrium IN to closed CN) (wt KF [3]): < 0.2

Cc1cn([C@H]2C[C@H](O)[C@@H](COP(=O)(O)OP(=O)(O)OP(=O)(O)O)O2)c(=O)[nH]c1=O [dTTP]
free energy of closed complex relative to partially closed state, ΔrG(IN/CN) (wt KF [1]): -0.96 kcal/mol
molecules in closed conformation (occupancy) (wt KF [1]; template A (DNA1), 1 mM nucleotide): ~ 85%
K2 (equilibrium IN to closed CN) (wt KF [1]; template A (DNA1), listed as A-dTTP): 6.1
free energy of partially closed state relative to open binary complex, ΔrG(O/IN) (wt KF [1]): -1.9 kcal/mol
K2 (equilibrium IN to closed CN) (Y766F): 9.6

Nc1ncnc2c1ncn2[C@H]1C[C@H](O)[C@@H](COP(=O)(O)OP(=O)(O)OP(=O)(O)O)O1 [dATP]
occupancy of the closed conformation (E710A; template T (DNA3)): 58%
K2 (equilibrium IN to closed CN) (E710A; template T (DNA3), listed as T-dATP): ~ 2
